Several values for one entry are separate records, joined by “and”; a condition that tells them apart may be missing. Equal entries are not always repeated.
Tests used:
Fibroblast = assay: Multiplex assay against human fibroblast; type: toxicity, cell-based; details: number of replicates 2
Summary of the method: (§1)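 Phenotypes for tubulin, mitochondrial mass and membrane permeability are expressed as per cents of healthy-nucleus cells. Cells were stained live at seeding with Hoechst33342, BioTracker Green Microtubule Cytoskeleton Dye, MitoTracker Red and Annexin V Alexa Fluor 680, then imaged after compound addition on a CQ1 microscope at 37°C and 5% CO2. Machine-learning gating in CellPathfinder separated Hoechst high-intensity objects from normal cells, divided normal cells by nuclear state (healthy, pyknosed, fragmented) and divided pyknosed cells into mitotic or apoptotic.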

HEK-293T = assay: Multiplex assay against HEK293T; type: toxicity, cell-based; details: human, number of replicates 2; summary of the method: as §1
[1] = 12 h, 1 µM, compound concentration 1 uM
[2] = 12 h, 10 µM, compound concentration 10 uM
[3] = 24 h, 1 µM, compound concentration 1 uM
[4] = 24 h, 10 µM, compound concentration 10 uM
[5] = 48 h, 1 µM, compound concentration 1 uM
[6] = 48 h, 10 µM, compound concentration 10 uM

Br.Cc1cccc(C2CN(C)CCc3c2cc(O)c(O)c3Cl)c1 (configuration not stated)
Population Apoptotic (%) (Fibroblast; [1]): 50% and 47% | Population Fragmented Nuclei (%) (Fibroblast; [1]): 10% and 13% | Population Healthy Nuclei (%) (Fibroblast; [1]): 79% | Population Hoechst High Intensity Objects (%) (Fibroblast; [1]): 0% | Population Membrane Permeable-Phenotype (%) (Fibroblast; [1]): 1% and 4% | Population Mitochondria Different-Phenotype (%) (Fibroblast; [1]): 0% and 1% | Population Mitotic Cells (%) (Fibroblast; [1]): 50% and 52% | Population Normal (%) (Fibroblast; [1]): 100% | Population Pyknosed Nuclei (%) (Fibroblast; [1]): 10% and 6% | Population Tubulin-Different-Phenotype (%) (Fibroblast; [1]): 9% and 5% | Total Cell Count (Fibroblast; [1]): 210 and 248 | Population Apoptotic (%) (Fibroblast; [2]): 68% and 66% | Population Fragmented Nuclei (%) (Fibroblast; [2]): 11% and 13% | Population Healthy Nuclei (%) (Fibroblast; [2]): 77% and 78% | Population Hoechst High Intensity Objects (%) (Fibroblast; [2]): 0% | Population Membrane Permeable-Phenotype (%) (Fibroblast; [2]): 2% | Population Mitochondria Different-Phenotype (%) (Fibroblast; [2]): 1% and 5% | Population Mitotic Cells (%) (Fibroblast; [2]): 31% and 33% | Population Normal (%) (Fibroblast; [2]): 99% and 100% | Population Pyknosed Nuclei (%) (Fibroblast; [2]): 11% and 8% | Population Tubulin-Different-Phenotype (%) (Fibroblast; [2]): 10% and 11% | Total Cell Count (Fibroblast; [2]): 167 and 173 | Population Apoptotic (%) (Fibroblast; [3]): 57% and 53% | Population Fragmented Nuclei (%) (Fibroblast; [3]): 10% and 14% | Population Healthy Nuclei (%) (Fibroblast; [3]): 82% and 80% | Population Hoechst High Intensity Objects (%) (Fibroblast; [3]): 0% | Population Membrane Permeable-Phenotype (%) (Fibroblast; [3]): 1% | Population Mitochondria Different-Phenotype (%) (Fibroblast; [3]): 0% and 1% | Population Mitotic Cells (%) (Fibroblast; [3]): 42% and 46% | Population Normal (%) (Fibroblast; [3]): 99% and 100% | Population Pyknosed Nuclei (%) (Fibroblast; [3]): 6% and 5% | Population Tubulin-Different-Phenotype (%) (Fibroblast; [3]): 8% and 3% | Total Cell Count (Fibroblast; [3]): 205 and 242 | Population Apoptotic (%) (Fibroblast; [4]): 50% and 70% | Population Fragmented Nuclei (%) (Fibroblast; [4]): 10% and 15% | Population Healthy Nuclei (%) (Fibroblast; [4]): 79% and 78% | Population Hoechst High Intensity Objects (%) (Fibroblast; [4]): 0% | Population Membrane Permeable-Phenotype (%) (Fibroblast; [4]): 3% and 0% | Population Mitochondria Different-Phenotype (%) (Fibroblast; [4]): 0% | Population Mitotic Cells (%) (Fibroblast; [4]): 50% and 30% | Population Normal (%) (Fibroblast; [4]): 100% | Population Pyknosed Nuclei (%) (Fibroblast; [4]): 9% and 5% | Population Tubulin-Different-Phenotype (%) (Fibroblast; [4]): 8% and 7% | Total Cell Count (Fibroblast; [4]): 165 and 174 | Population Apoptotic (%) (Fibroblast; [5]): 50% and 62% | Population Fragmented Nuclei (%) (Fibroblast; [5]): 13% | Population Healthy Nuclei (%) (Fibroblast; [5]): 80% and 83% | Population Hoechst High Intensity Objects (%) (Fibroblast; [5]): 0% | Population Membrane Permeable-Phenotype (%) (Fibroblast; [5]): 1% and 2% | Population Mitochondria Different-Phenotype (%) (Fibroblast; [5]): 1% and 0% | Population Mitotic Cells (%) (Fibroblast; [5]): 50% and 37% | Population Normal (%) (Fibroblast; [5]): 99% and 100% | Population Pyknosed Nuclei (%) (Fibroblast; [5]): 5% and 3% | Population Tubulin-Different-Phenotype (%) (Fibroblast; [5]): 4% and 1% | Total Cell Count (Fibroblast; [5]): 211 and 238 | Population Apoptotic (%) (Fibroblast; [6]): 44% and 100% | Population Fragmented Nuclei (%) (Fibroblast; [6]): 12% and 15% | Population Healthy Nuclei (%) (Fibroblast; [6]): 82% | Population Hoechst High Intensity Objects (%) (Fibroblast; [6]): 0% | Population Membrane Permeable-Phenotype (%) (Fibroblast; [6]): 2% and 0% | Population Mitochondria Different-Phenotype (%) (Fibroblast; [6]): 0% | Population Normal (%) (Fibroblast; [6]): 100% | Population Pyknosed Nuclei (%) (Fibroblast; [6]): 5% and 1% | Population Tubulin-Different-Phenotype (%) (Fibroblast; [6]): 3% and 4% | Total Cell Count (Fibroblast; [6]): 178 and 170 | Population Apoptotic (%) (HEK-293T; [1]): 15% and 42% | Population Fragmented Nuclei (%) (HEK-293T; [1]): 4% and 3% | Population Healthy Nuclei (%) (HEK-293T; [1]): 87% and 86% | Population Hoechst High Intensity Objects (%) (HEK-293T; [1]): 9% and 4% | Population Membrane Permeable-Phenotype (%) (HEK-293T; [1]): 3% and 2% | Population Mitochondria Different-Phenotype (%) (HEK-293T; [1]): 11% and 15% | Population Mitotic Cells (%) (HEK-293T; [1]): 84% and 57% | Population Normal (%) (HEK-293T; [1]): 90% and 95% | Population Pyknosed Nuclei (%) (HEK-293T; [1]): 8% and 10% | Population Tubulin-Different-Phenotype (%) (HEK-293T; [1]): 50% | Total Cell Count (HEK-293T; [1]): 707 and 682 | Population Apoptotic (%) (HEK-293T; [2]): 52% and 53% | Population Fragmented Nuclei (%) (HEK-293T; [2]): 3% and 4% | Population Healthy Nuclei (%) (HEK-293T; [2]): 88% and 81% | Population Hoechst High Intensity Objects (%) (HEK-293T; [2]): 8% and 7% | Population Membrane Permeable-Phenotype (%) (HEK-293T; [2]): 1% and 2% | Population Mitochondria Different-Phenotype (%) (HEK-293T; [2]): 27% and 22% | Population Mitotic Cells (%) (HEK-293T; [2]): 47% and 46% | Population Normal (%) (HEK-293T; [2]): 91% and 92% | Population Pyknosed Nuclei (%) (HEK-293T; [2]): 7% and 14% | Population Tubulin-Different-Phenotype (%) (HEK-293T; [2]): 63% and 57% | Total Cell Count (HEK-293T; [2]): 523 and 513 | Population Apoptotic (%) (HEK-293T; [3]): 36% and 32% | Population Fragmented Nuclei (%) (HEK-293T; [3]): 5% | Population Healthy Nuclei (%) (HEK-293T; [3]): 89% | Population Hoechst High Intensity Objects (%) (HEK-293T; [3]): 7% and 8% | Population Membrane Permeable-Phenotype (%) (HEK-293T; [3]): 3% and 1%

— ChEMBL document CHEMBL5303300, “EUbOPEN Chemogenomics Library - Multiplex” (2023)
